# This is a sample that favours compounds with a hit; in the whole collection about 2% have one here.
# Casp6 inh = human caspase-6 inhibitors, primary screen, biochemical, VEID-R110 fluorescence, single point, set 2. purified caspase-6, Z-VEID-R110 cleavage fluorescence. 0.53% of 350,000 active. P55212. inhibition, % at 12.5 µM;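 active = mean inhibition across replicates at least about 35%, with every replicate also reaching that limit, limit read from the data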;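 note: 0% = median of neutral control wells and 100% = no fluorescence left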
# Target sequence (P55212 24-179 limits assumed): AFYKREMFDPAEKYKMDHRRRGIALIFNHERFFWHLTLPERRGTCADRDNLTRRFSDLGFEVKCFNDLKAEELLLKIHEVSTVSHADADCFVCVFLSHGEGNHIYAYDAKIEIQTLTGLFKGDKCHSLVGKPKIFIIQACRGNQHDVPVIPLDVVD
# Target sequence (P55212 194-293 limits assumed): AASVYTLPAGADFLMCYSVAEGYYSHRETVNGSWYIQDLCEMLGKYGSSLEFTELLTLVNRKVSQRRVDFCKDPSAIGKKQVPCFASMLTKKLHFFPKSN
# FN deposition inh = inhibitors of fibronectin matrix deposition, primary screen, AH1F cells, Alexa488-fibronectin fluorescence, plate reader; 0.086% of 350,000 active; AH1F fibroblasts, overnight; inhibition, % at 12.6 µM; AID 743247, 2014;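 active = mean inhibition across replicates of 30% or more, regardless of how many single replicates reach that level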;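 note: positive control wells lacked labelled fibronectin entirely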
#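 Material: AH1F fibroblasts assembling fluorescent fibronectin matrix; amount: 10000 AH1F cells/well; medium: DMEM, 2% serum; reagent: Alexa488-fibronectin, 24 nM final in well; dosing: single compound dose, delivered by pin transfer; incubation: 1 h adhesion, overnight exposure; detection: fluorescence after three HBSS washes, excitation 485 nm, emission 525 nm; measure: fibronectin deposition inhibition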
# Xi reactivation = activators of inactive X chromosome reactivation, primary screen, imaging, XiGFP fibroblasts, GFP high-content imaging, set 2 | activation, % at 7.58 µM | AID 743238, 2013 | XiGFP mouse fibroblasts, % GFP-positive cells imaging, 3 d; cells co-treated with 5-aza-dC sensitizer; scaled so ellipticine positive control = 100% | 0.055% of 360,000 active;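 active = mean normalized replicate activation at least 10% and every replicate at or above 10%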;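 note: 0% = median of on-plate neutral control wells and 100% = ellipticine 6 µM median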
#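 Material: XiGFP fibroblasts, SV40-immortalized; Buffer or medium: DMEM containing 5-aza-dC; Compound dosing: single point; Times: 3 days compound exposure.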
# DENV2 CPE = inhibitors of DENV2 cytopathic effect, primary screen, cell-based, plate reader, single concentration | CPE inhibition, % at 9.99 µM | DENV2-infected cells, cytopathic effect rescue | 1.7% of 350,000 active; in the data active = CPE inhibition above about 20%, passing the limit was not always enough; tested in BHK-21 cells;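 note: 0% = median of neutral control wells and 100% = median of positive control wells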
# CaV13 ICDI inh = Disruptors of the CACNA1D IQ motif to Ca2+-dependent inactivation inhibitor domain association, primary screening, Förster resonance energy transfer in intact living …; HEK cells, CFP/YFP FRET ICDI-IQ, plate reader, 10 min; percent FRET-ratio fall versus neutral wells; inhibition, % at 12.3 µM; 0.098% of 340,000 active; AID 743397;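 active = mean replicate inhibition of at least 30% and at least 1% of replicates passing that level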;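 note: 0% = median of the neutral control wells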
# Starred values were filed as active, the others as inactive; ? = inconclusive; . = no result shown; + = active, no number; ! = not confirmed by another sample.
SMILES,Casp6 inh,FN deposition inh,Xi reactivation,DENV2 CPE,CaV13 ICDI inh
O=C(C[C@H]1CC[C@H](NS(=O)(=O)c2ccccc2)[C@@H](CO)O1)NCCN1CCCCC1,-7.0,.,0.4,-9.8,.
CCOc1ccccc1NC(=O)CSc1n[nH]c(N)n1,56.7*,.,0.3,-2.3,.
CCO[C@@H]1OC(C(=O)NCc2ccccc2)=C[C@H](c2coc3ccccc3c2=O)[C@H]1CCCO,-1.3,7.5,0.1,46.7*,-10.0
CCOC(=O)C1(Cc2ccccc2)CCCN(CCO)C1 (stereo not drawn),0.3,8.4,-0.8,1.7,-0.9
COc1ccc(/C=C/C(=O)OCCCN(C)C)cc1,-0.1,-0.6,-0.1,8.4,-3.6
C[C@@H]1CN([C@@H](C)CO)C(=O)c2cc(NC(=O)C3CCCCC3)ccc2O[C@H]1CN(C)C(=O)Nc1cccc2ccccc12,-2.0,.,0.0,9.7,.
Cc1cc2c(cc1S(=O)(=O)N1CCN(c3cccc(C(F)(F)F)c3)CC1)OCC(=O)N2,18.4,-4.9,0.1,31.6*,-2.6
Cc1noc(C)c1S(=O)(=O)Nc1ccc2c(c1)C(=O)N([C@H](C)CO)C[C@H](C)[C@@H](CN(C)Cc1ccccc1)O2,-1.7,.,-0.1,2.0,.
C[C@@H]1CN([C@H](C)CO)C(=O)Cc2cc(NC(=O)C3CC3)ccc2O[C@@H]1CN(C)Cc1ccncc1,-0.7,.,-0.7,21.4*,.
C[C@@H]1CN([C@H](C)CO)C(=O)Cc2cc(NC(=O)Cn3cnnn3)ccc2O[C@H]1CN(C)Cc1ccc(C(=O)O)cc1,-1.0,.,-1.4,-8.3,.
CC(C)NC(=O)N1CC(=O)N2[C@@H](CO)[C@@H](c3ccc(C#CCN(C)C)cc3)[C@@H]2C1,-22.4,.,0.0,10.6,.
C[C@H]1CN([C@@H](C)CO)C(=O)Cc2cc(NC(=O)Nc3ccc(F)cc3)ccc2O[C@H]1CN(C)C(=O)Nc1ccc2c(c1)OCO2,-2.8,-1.9,-1.3,-7.3,.
O=C1/C(=C/c2ccco2)SC(=S)N1c1cccnc1,83.3*,-3.8,0.2,2.4,-4.7
CCc1ccc(NC(=O)COc2ccc3c(c2)OCO3)cc1,-0.5,7.9,-0.1,46.8*,-3.2
O=C1[C@@H](Oc2ccccc2)[C@@H](c2ccncc2)N1c1ccccc1,5.4,10.9,0.0,47.3*,-2.5
O=C(NCc1ccc(Cl)c(Cl)c1)c1cc(C2CCCCN2C(=O)OCCF)on1 (stereo not drawn),-1.5,2.8,0.0,29.6*,-6.1
C[C@@H]1CN([C@H](C)CO)S(=O)(=O)c2ccc(-c3cccnc3)cc2O[C@H]1CN(C)C,-1.7,0.0,0.0,12.3,.
O=S(=O)(NCc1cccnc1)c1ccc(Cl)cc1,46.6*,-3.5,0.0,-1.4,-20.3
Cc1noc(C)c1S(=O)(=O)N(C)C[C@H]1OCCCC[C@@H](C)Oc2ccc(NC(=O)Nc3ccc(F)cc3)cc2C(=O)N([C@H](C)CO)C[C@@H]1C,-1.0,5.3,-0.1,-6.9,.
COc1ccc(CN(C)C[C@H]2Oc3ccc(NC(=O)C4CC4)cc3CC(=O)N([C@@H](C)CO)C[C@@H]2C)cc1,1.3,.,-0.6,-6.5,.
C[C@H]1CN([C@@H](C)CO)C(=O)Cc2cc(NS(=O)(=O)c3cccs3)ccc2O[C@@H]1CN(C)S(=O)(=O)c1cccs1,.,.,-0.3,.,.
Cc1ccc(-n2ncc3c2CCCC3NC(=O)CCc2c(C)noc2C)cc1C (stereo not drawn),5.5,5.3,0.1,63.8*,-3.3
CCN(CC)CCCNc1nc(C)cc(COC)c1C#N,0.3,-6.9,0.1,44.5*,44.5*
CCCC(=O)N1CC2(C1)CN(Cc1nccs1)[C@@H](CO)c1[nH]c3cc(OC)ccc3c12,.,.,0.3,?,.
CCC(=O)Nc1ccc2c(c1)OC[C@H](C)NC[C@H](C)[C@H](OC)CN(C)C2=O,-6.7,2.2,0.6,20.8*,.
SMILES,Casp6 inh,FN deposition inh,Xi reactivation,DENV2 CPE,CaV13 ICDI inh
CCCCn1nnnc1-c1nc2ccccc2[nH]c1=O,1.1,0.0,0.0,-3.8,-6.1
O=S(=O)(c1ccccc1F)N1CC[C@@H]2[C@@H](CO)Nc3ccc(-c4cccc(F)c4)cc3[C@@H]21,2.4,17.3,0.1,-18.7,.
C[C@@H]1CN([C@@H](C)CO)C(=O)c2cc(C#Cc3ccccc3F)cnc2O[C@H]1CN(C)S(=O)(=O)c1ccccc1F,1.5,-0.4,0.0,34.6*,.
CCOC(=O)CN1C(=O)S/C(=C/c2ccco2)C1=O,10.8,-4.3,0.3,2.6,-4.5
O=C1NC[C@@H](CCCCN2CCN(Cc3ccccc3)C(=O)C2=O)N(CCC2CCCCC2)C1=O,-2.2,-3.4,-0.1,21.4*,-4.2
COc1cccc(-c2cnc3c(c2)C(=O)N([C@H](C)CO)C[C@@H](C)[C@H](CN(C)Cc2ccccc2)O3)c1,0.7,.,-1.2,26.8*,.
CCCSc1nnc(NC(=O)CSc2sc3c(O)cc(=O)[nH]c3c2C#N)s1,45.2*,-4.6,0.2,3.8,-7.3
C[C@@H]1CN([C@@H](C)CO)C(=O)Cc2cc(NC(=O)Nc3cccc4ccccc34)ccc2O[C@H]1CN(C)C(=O)Nc1cccc2ccccc12,-0.7,.,0.0,44.6*,.
CC(=O)N1CCc2cc(Br)cc(S(=O)(=O)N3CCC(C(=O)O)CC3)c21,39.2*,-4.0,-0.1,9.1,-2.0
COc1cccc(S(=O)(=O)N(C)C[C@@H]2OCc3cnnn3CCCC(=O)N([C@@H](C)CO)C[C@@H]2C)c1,-4.2,-0.5,0.0,20.1*!,-12.4
CSC1=NSC2=NC(=O)/C(=C/c3coc4ccccc4c3=O)C(=N)N12,15.6,-8.8,0.0,-6.8,-17.1
C[C@H]1CN([C@@H](C)CO)S(=O)(=O)c2ccc(C3=CCCC3)cc2O[C@H]1CN(C)S(C)(=O)=O,.,.,-0.8,.,.
COc1ncccc1C(=O)NC1CCCc2c1cnn2-c1ccc(C)c(C)c1 (stereo not drawn),6.1,30.8*,0.0,-1.5,-6.0
CN(C)CC(=O)N1[C@@H](C#N)[C@H](c2ccccc2-c2ccccc2F)[C@@H]1CO,-2.1,-0.5,0.1,-4.8,.
Cc1ccc(Nc2ccc(N)cc2S(=O)(=O)O)cc1,62.4*,2.1,0.0,-4.4,-3.6
N#C[C@@H]1[C@H](c2ccc(C3=CCCCC3)cc2)[C@H](CO)N1C(=O)C1CCOCC1,2.8,-4.0,-0.1,29.7*,.

# Compound activity deposited in PubChem by Broad Institute.
